Shown are actives, neighbours in structure and some others; about 2.2% of the full set was active somewhere.
PfGluPho inh: PfG6PD (Plasmodium falciparum) enzyme inhibition. PfGluPho enzyme, NADPH resazurin-diaphorase fluorescence. inhibition, % at 20 µM. 350,000 tested, 0.78% active. AID 504690;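 active = inhibition reaching at least a set limit at 20 µM in the primary screen, cut at about 59% in these data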;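 also: 0% = DMSO wells with substrate and 100% = DMSO wells lacking glucose-6-phosphate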
ABHD5-PLIN5 inh: inhibitors of human ABHD5-perilipin-5 interaction. inhibition, % at 4 µM. Q00G26+Q8WTS1. 360,000 tested, 0.78% active. AID 602281. Split G. princeps luciferase complementation, luminescence, 4 h;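 active = inhibition above the mean inhibition across every tested compound plus 3 SD, cut at about 22% in these data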;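 also: 0% = DMSO only wells and the 100% control is not disclosed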
HKDC1 inh: inhibitors of human hexokinase HKDC1. Q2TB90. recombinant HKDC1, G6PDH/diaphorase resazurin coupled fluorescence. inhibition, % at 20 µM. 340,000 tested, 0.16% active;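 active = inhibition above about 35% when tested at 20 µM, limit read from the data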;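 also: plate controls were DMSO wells with enzyme for no effect and DMSO wells lacking enzyme for full effect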
Target sequence (Q2TB90 whole entry, looked up): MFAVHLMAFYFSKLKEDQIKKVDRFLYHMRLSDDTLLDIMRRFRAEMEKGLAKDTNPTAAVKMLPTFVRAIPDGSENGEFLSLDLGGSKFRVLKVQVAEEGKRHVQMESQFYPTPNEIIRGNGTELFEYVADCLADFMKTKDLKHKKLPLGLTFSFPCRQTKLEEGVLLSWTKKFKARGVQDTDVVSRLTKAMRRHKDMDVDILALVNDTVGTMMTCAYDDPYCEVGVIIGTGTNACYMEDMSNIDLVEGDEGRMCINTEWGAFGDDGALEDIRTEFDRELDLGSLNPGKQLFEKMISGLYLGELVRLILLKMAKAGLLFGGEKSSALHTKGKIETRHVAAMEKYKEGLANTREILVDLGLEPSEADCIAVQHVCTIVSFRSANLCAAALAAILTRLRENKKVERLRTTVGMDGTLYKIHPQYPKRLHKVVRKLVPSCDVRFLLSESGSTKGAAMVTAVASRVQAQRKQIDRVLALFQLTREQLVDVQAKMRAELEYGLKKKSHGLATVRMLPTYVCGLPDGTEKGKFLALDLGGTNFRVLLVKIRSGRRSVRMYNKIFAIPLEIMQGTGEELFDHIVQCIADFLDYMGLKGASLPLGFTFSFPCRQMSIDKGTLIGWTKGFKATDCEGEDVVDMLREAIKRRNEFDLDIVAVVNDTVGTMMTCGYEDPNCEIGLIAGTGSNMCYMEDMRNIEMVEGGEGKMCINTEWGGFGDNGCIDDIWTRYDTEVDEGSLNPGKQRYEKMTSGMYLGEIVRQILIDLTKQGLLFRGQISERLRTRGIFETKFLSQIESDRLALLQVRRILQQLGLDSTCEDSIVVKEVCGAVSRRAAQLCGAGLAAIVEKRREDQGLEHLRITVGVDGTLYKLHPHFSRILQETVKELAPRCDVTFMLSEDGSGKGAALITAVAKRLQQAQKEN
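Test system: HK5 enzyme. Quantity: 5 µg/mL HK5 final. Reagent: glucose and ATP substrates. Schedule: 90 min reaction incubation at room temperature, dark. Technique: resazurin-to-resorufin fluorescence via G6PDH and diaphorase coupling, 525/613 nm. Control set: DMSO wells with and without enzyme mix.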
Exocytosis inh: lytic granule exocytosis inhibition. AID 651702. inhibition, % at 10 µM. TALL-104 LAMP-1 surface exposure, flow cytometry; cells stimulated with thapsigargin and PMA. 360,000 tested, 0.66% active;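 active = inhibition above about 55%, limit read from the data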
PfG6PD confirm: confirmation of Plasmodium falciparum G6PD inhibitors; recombinant PfGluPho, NADPH-diaphorase-resazurin fluorescence; 2,400 tested, 34% active; inhibition, % at 20 µM; shares compounds with PfGluPho inh;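 active = inhibition of at least 50% at 20 µM in any single replicate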;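 also: 0% = DMSO with substrate and 100% = DMSO lacking glucose-6-phosphate substrate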
Diaph ctr 10uM: inhibits diaphorase or oxidizes, flagging false PfG6PD hits; AID 504862; diaphorase-coupled resazurin reduction, fluorescence, NADPH 10 uM; shares compounds with PfGluPho inh; 820 tested, 39% active; inhibition, % at 20 µM;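 active = average inhibition reaching 50% or more with the compound at 20 µM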;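 also: resorufin red fluorescence formed as diaphorase reduces resazurin using NADPH; 0% = DMSO with enzyme and 100% = DMSO without enzyme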
Diaphorase 30uM: diaphorase inhibition or oxidation at 30 uM NADPH. 820 tested, 29% active. shares compounds with PfGluPho inh. inhibition, % at 20 µM. Diaphorase/resazurin coupled assay, resorufin fluorescence;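 active = inhibition averaging 50% or more, tested at 20 µM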;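 also: 0% = DMSO with enzyme and 100% = DMSO wells lacking diaphorase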
Numbers without * were called inactive.

What do the screens show for `CSc1nc2ccccc2cc1/C=C(\C#N)c1ccccc1`?
PfGluPho inh: 35; ABHD5-PLIN5 inh: -11; HKDC1 inh: 0; Exocytosis inh: 1

What do the screens show for `COc1ccc(C(=O)N/C(=C/c2cccs2)c2nc3ccccc3[nH]2)cc1OC`?
PfGluPho inh: 1; ABHD5-PLIN5 inh: 2; HKDC1 inh: -4; Exocytosis inh: -5

Results for c1csc(-c2nn3c(Cn4cnc5ccccc54)nnc3s2)c1 ?
PfGluPho inh: 75*; ABHD5-PLIN5 inh: -6; HKDC1 inh: -6; Exocytosis inh: -1; PfG6PD confirm: 38

What do the screens show for `CC(C)(C)c1ccc(C(=O)Nc2cccc([N+](=O)[O-])c2)cc1`?
PfGluPho inh: 74*; ABHD5-PLIN5 inh: -10; HKDC1 inh: 5; Exocytosis inh: 0; PfG6PD confirm: -1

How did Oc1ccc(N2CCN(Cc3cc4c(cc3Br)OCCO4)CC2)cc1 do in these assays?
PfGluPho inh: 74*; ABHD5-PLIN5 inh: 12; HKDC1 inh: 5; Exocytosis inh: -1; PfG6PD confirm: 6

Results for N#Cc1cc2ccc(N3CCOCC3)cc2cc1C#N ?
PfGluPho inh: 63*; ABHD5-PLIN5 inh: -5; HKDC1 inh: 20; Exocytosis inh: 19; PfG6PD confirm: 29

Results for O=C(CCCCCCCC(=O)c1ccccc1)c1ccccc1 ?
PfGluPho inh: -5; ABHD5-PLIN5 inh: 0; HKDC1 inh: 2; Exocytosis inh: -5

How did O=C(NCCn1cc(SCc2ccccc2)c2ccccc21)c1c(F)cccc1F do in these assays?
PfGluPho inh: 64*; ABHD5-PLIN5 inh: -23; HKDC1 inh: -2; Exocytosis inh: 19; PfG6PD confirm: -20

Results for CC1=CC(C)(C)N2C(=O)C(=Nc3ccc(O)cc3)c3cccc1c32 ?
PfGluPho inh: 94*; ABHD5-PLIN5 inh: 9; HKDC1 inh: 20; Exocytosis inh: 10; PfG6PD confirm: 23

How did CCSc1nnc(Nc2ccc(C)cc2)s1 do in these assays?
PfGluPho inh: 66*; ABHD5-PLIN5 inh: -3; HKDC1 inh: -1; Exocytosis inh: -1; PfG6PD confirm: 24

What do the screens show for `C(=N\Nc1nc(-c2ccccc2)cs1)/c1ccncc1`?
PfGluPho inh: 46; ABHD5-PLIN5 inh: 0; HKDC1 inh: -13; Exocytosis inh: -2

How did CN(C)c1ccc(N=Cc2nc(-c3ccccc3)oc2OC(=O)c2ccccc2)cc1 do in these assays?
PfGluPho inh: 11; ABHD5-PLIN5 inh: 0; HKDC1 inh: -10; Exocytosis inh: -3

How did COc1ccc(C(c2sc3nc(C)nn3c2O)N2CCc3ccccc3C2)cc1 (stereo not given) do in these assays?
PfGluPho inh: 59*; ABHD5-PLIN5 inh: 1; HKDC1 inh: -3; Exocytosis inh: 0; PfG6PD confirm: -21

How did COc1ccc(NC(=O)c2sc(=O)n(Cc3ccc4ccccc4c3)c2C)cc1OC do in these assays?
ABHD5-PLIN5 inh: -1; Exocytosis inh: -3

Results for CCN(c1ccccc1)S(=O)(=O)c1ccc(N2CCN(c3ccc(O)cc3)CC2)nc1 ?
PfGluPho inh: 76*; ABHD5-PLIN5 inh: -4; HKDC1 inh: 11; Exocytosis inh: 4; PfG6PD confirm: 16

Results for O=C(O)c1ccc(NNC(=S)Nc2cc(C(F)(F)F)ccc2Cl)cc1 ?
PfGluPho inh: -2; ABHD5-PLIN5 inh: -25; HKDC1 inh: 4; Exocytosis inh: -7

Results for Cc1ccc(OCCn2cc(/C=C3\C(=O)NN(c4ccccc4)C3=O)c3ccccc32)cc1 ?
PfGluPho inh: 65*; ABHD5-PLIN5 inh: 0; HKDC1 inh: 8; Exocytosis inh: 3; PfG6PD confirm: 33

How did COc1cc(N)c2ncccc2c1Br do in these assays?
PfGluPho inh: 57; ABHD5-PLIN5 inh: -13; HKDC1 inh: 15; Exocytosis inh: 7

How did O=C(N/N=C\C=C\c1ccc2c(c1)OCO2)c1ccc(F)cc1 do in these assays?
PfGluPho inh: 3; ABHD5-PLIN5 inh: -1; HKDC1 inh: -8; Exocytosis inh: 2

Results for COc1cccc(/C=C/C(=O)c2ccc3c(c2)OCO3)c1OC ?
PfGluPho inh: -1; ABHD5-PLIN5 inh: 4; HKDC1 inh: 5; Exocytosis inh: 7

What do the screens show for `O=C(CSc1nc2cc(Cl)ccc2s1)c1ccco1`?
PfGluPho inh: 113*; ABHD5-PLIN5 inh: -3; HKDC1 inh: 4; Exocytosis inh: 0; PfG6PD confirm: 56*; Diaph ctr 10uM: 45; Diaphorase 30uM: 29

What do the screens show for `Cc1cccc(C)c1NC(=O)CS(=O)CC(=O)NCC1OCCc2ccccc21` (stereo not given)?
PfGluPho inh: -13; ABHD5-PLIN5 inh: 8; HKDC1 inh: -6; Exocytosis inh: 3

Results for N#C/C(=C/c1ccco1)C(N)=S ?
PfGluPho inh: 26; ABHD5-PLIN5 inh: -5; HKDC1 inh: 1; Exocytosis inh: -3

What do the screens show for `C=CCOC(=O)C1=C(C)N=c2s/c(=C3\C(=O)N(CC(=O)O)c4ccccc43)c(=O)n2C1c1ccc(OC)cc1` (stereo not given)?
PfGluPho inh: 60*; ABHD5-PLIN5 inh: -1; HKDC1 inh: 2; Exocytosis inh: 0; PfG6PD confirm: -7

Results for Cc1ccc(C2(c3ccccc3)NC(=O)N(CC(=O)NCc3ccccc3)C2=O)cc1C (stereo not given) ?
PfGluPho inh: 13; ABHD5-PLIN5 inh: -9; HKDC1 inh: 1; Exocytosis inh: -3

What do the screens show for `COc1ccc2c(c1)C1(C)CC(C)(C)N2C(=O)N1c1ccccc1` (stereo not given)?
PfGluPho inh: 73*; ABHD5-PLIN5 inh: -2; HKDC1 inh: 4; Exocytosis inh: 0; PfG6PD confirm: 47

What do the screens show for `Cc1ccc(C(=O)/C=C/c2ccc(-c3ccccc3[N+](=O)[O-])o2)cc1`?
PfGluPho inh: 45; ABHD5-PLIN5 inh: 20; HKDC1 inh: 6; Exocytosis inh: 48

What do the screens show for `Oc1ccc(-c2cn3c(n2)SCC3)cc1O`?
PfGluPho inh: 63*; ABHD5-PLIN5 inh: -9; HKDC1 inh: 5; Exocytosis inh: -1; PfG6PD confirm: 89*; Diaph ctr 10uM: 21; Diaphorase 30uM: 19

Screening data as filed in PubChem.
